Laboratory results taken from publication PMC8360206 (Cancer, 2021).
Where two headings read alike, the source gives them in different places.

Key:
patients with R/R AML = details: OTX015 monotherapy ref 10; cited from earlier work
[1] = tested on: patients with relapsed/refractory solid tumors; details: cited from earlier work
[2] = tested on: DCXR, HEXIM1, CD93, MYC, BCL2, PUMA, BIM gene expression in peripheral blood; format: in vivo, human; details: for pharmacodynamic effects (gene modulation) vs dose and drug exposure: peripheral blood, correlation with Cmax, P < .05
Method in brief: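 Whole blood was drawn before and 6 h after the C1D1 monotherapy dose. RNA from it underwent whole-transcriptome sequencing, and marker expression was given as percent change from baseline. Linear regression related C1D1 plasma Cmax to biomarker change.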

[3] = tested on: patients with relapsed/refractory AML; test: Safety: treatment‐emergent adverse events and DLTs; format: in vivo, human
Method in brief: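 3 + 3 dose escalation, daily dosing in 28-day cycles. Monotherapy was 1.5, 2.0 or 2.5 mg. TEAEs (first dose to 30 days post-discontinuation) were graded by NCI CTCAE v4.03 in all patients given ≥1 dose.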

[4] = Plasma mivebresib pharmacokinetics; format: in vivo, human
[5] = tested on: relapsed/refractory acute myeloid leukemia; test: Clinical activity: IWG response, bone marrow blast change, PFS, OS; format: in vivo, human
Method in brief: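 Adults (≥18 y) with relapsed/refractory AML got the test compound daily in 28-day cycles at 1.5, 2.0 or 2.5 mg as monotherapy. Response followed revised IWG AML criteria, comparing baseline bone marrow with at least 1 on-treatment marrow sample. Marrow was sampled at screening, C2D1 and as clinically indicated. Patients without a postbaseline sample were not evaluable. PFS and OS were summarised descriptively.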

[6] = PB, 6 hours after MIV‐mono administration, P < .001
[7] = MIV‐mono n = 19, started MIV‐Ven n = 25
[8] = started arms (mono n = 19, combination n = 25)

Cc1sc2c(c1C)C(c1ccc(Cl)cc1)=N[C@@H](CC(=O)Nc1ccc(O)cc1)c1nnc(C)n1-2 [OTX015]
rate of diarrhea (patients with R/R AML): 34% | rate of nausea (patients with R/R AML): 22% | rate of vomiting (patients with R/R AML): 7%

CCS(=O)(=O)Nc1ccc(Oc2ccc(F)cc2F)c(-c2cn(C)c(=O)c3[nH]ccc23)c1 [mivebresib]
solid tumor recommended phase 2 dose [1]: 1.5 mg daily | BIM (proapoptotic gene) expression ([2]; 6 hours after MIV‐mono, P < .0005, data not shown): increased | BCL2 (antiapoptotic gene) expression ([2]; 6 hours after MIV‐mono, P < .01, data not shown): inhibited | PUMA (proapoptotic gene) expression ([2]; 6 hours after MIV‐mono, P < .064, data not shown): increased | CD93 expression [2, 6]: decrease | DCXR gene expression [2, 6]: increase | HEXIM1 gene expression [2, 6]: increase | MYC expression ([2]; PB, 6 hours after MIV‐mono administration, P < .083): decrease | pharmacodynamic effects (gene modulation) vs dose and drug exposure [2]: proportional to dose and drug exposure | pharmacodynamic effects (gene modulation) vs dose and drug exposure ([2]; listed as MIV‐mono): dose‐dependent | anemia, grade ≥3 mivebresib‐related TEAE ([3]; MIV‐mono n = 19): 26% | decreased appetite, TEAE frequency ([3]; MIV‐mono n = 19): 58% | decreased appetite, grade ≥3 ([3]; MIV‐mono n = 19): 11% | diarrhea, grade ≥3 ([3]; MIV‐mono n = 19): no grade ≥3 | fatigue, TEAE frequency ([3]; MIV‐mono n = 19): 68% | fatigue, grade ≥3 ([3]; MIV‐mono n = 19): 21% | nausea, grade ≥3 ([3]; MIV‐mono n = 19): 5% | pneumonia, serious TEAE ([3]; MIV‐mono n = 19): 16% | AML progression (AML), serious TEAE [3, 7]: 16% | decreased appetite, mivebresib‐related TEAE [3, 7]: 42% | diarrhea, mivebresib‐related TEAE [3, 7]: 42% | dysgeusia, mivebresib‐related TEAE [3, 7]: 74% | febrile neutropenia, serious TEAE [3, 7]: 16% | grade ≥3 mivebresib‐related TEAEs, patients [3, 7]: 68% | serious adverse events (serious TEAEs regardless of relatedness), patients [3, 7]: 74% | thrombocytopenia, grade ≥3 mivebresib‐related TEAE [3, 7]: 32% | dose‐limiting toxicities (DLTs) ([3]; first 4 weeks, all dose levels): No DLTs occurred | ALT increased, AE related to mivebresib [3, 8]: 1 (5) No. of Patients (%) | AST increased, AE related to mivebresib [3, 8]: 0 (0) No. of Patients (%) | Anemia, AE related to mivebresib [3, 8]: 7 (37) No. of Patients (%) | Anemia, TEAE [3, 8]: 13 (68) No. of Patients (%) | Any TEAEs [3, 8]: 19 (100) No. of Patients (%) | Cough, TEAE [3, 8]: 6 (32) No. of Patients (%) | Decreased appetite, AE related to mivebresib [3, 8]: 8 (42) No. of Patients (%) | Decreased appetite, TEAE [3, 8]: 11 (58) No. of Patients (%) | Diarrhea, AE related to mivebresib [3, 8]: 8 (42) No. of Patients (%) | Diarrhea, TEAE [3, 8]: 9 (47) No. of Patients (%) | Dry mouth, AE related to mivebresib [3, 8]: 2 (11) No. of Patients (%) | Dysgeusia, AE related to mivebresib [3, 8]: 14 (74) No. of Patients (%) | Dysgeusia, TEAE [3, 8]: 15 (79) No. of Patients (%) | Dyspnea, TEAE [3, 8]: 6 (32) No. of Patients (%) | Epistaxis, AE related to mivebresib [3, 8]: 3 (16) No. of Patients (%) | Epistaxis, TEAE [3, 8]: 4 (21) No. of Patients (%) | Fatigue, AE related to mivebresib [3, 8]: 7 (37) No. of Patients (%) | Fatigue, TEAE [3, 8]: 13 (68) No. of Patients (%) | Febrile neutropenia, AE related to mivebresib [3, 8]: 0 (0) No. of Patients (%) | Febrile neutropenia, TEAE [3, 8]: 7 (37) No. of Patients (%) | Headache, AE related to mivebresib [3, 8]: 0 (0) No. of Patients (%) | Hyperbilirubinemia, TEAE [3, 8]: 6 (32) No. of Patients (%) | Hypokalemia, TEAE [3, 8]: 3 (16) No. of Patients (%) | Hypomagnesemia, TEAE [3, 8]: 2 (11) No. of Patients (%) | Muscular weakness, TEAE [3, 8]: 7 (37) No. of Patients (%) | Nausea, AE related to mivebresib [3, 8]: 7 (37) No. of Patients (%) | Nausea, TEAE [3, 8]: 9 (47) No. of Patients (%) | Neutrophil count decreased, AE related to mivebresib [3, 8]: 2 (11) No. of Patients (%) | Platelet count decreased, AE related to mivebresib [3, 8]: 2 (11) No. of Patients (%) | Stomatitis, AE related to mivebresib [3, 8]: 1 (5) No. of Patients (%) | Thrombocytopenia, AE related to mivebresib [3, 8]: 7 (37) No. of Patients (%) | Thrombocytopenia, TEAE [3, 8]: 10 (53) No. of Patients (%) | Vomiting, AE related to mivebresib [3, 8]: 5 (26) No. of Patients (%) | Vomiting, TEAE [3, 8]: 6 (32) No. of Patients (%) | WBC count decreased, AE related to mivebresib [3, 8]: 1 (5) No. of Patients (%) | Weight decreased, AE related to mivebresib [3, 8]: 2 (11) No. of Patients (%) | patients with an AE leading to discontinuation ([3]; whole study, MIV‐mono and MIV‐Ven): Seventeen | steady‐state accumulation ratio ([4]; AUC0‐24 on C1D8 versus C1D1, daily dosing): approximately 2 fold | dose proportionality of PK ([4]; dose‐normalized C1D8 Cmax and AUC24 over the studied dosing range): approximately dose proportional | half-life ([4]; human, plasma, oral): 16.4 h | effect of venetoclax coadministration on mivebresib PK ([4]; monotherapy vs combination cohorts): no effect | response: CRi ([5]; 19 patients who received MIV‐mono): 5% | median OS ([5]; MIV‐mono 1.5 mg): 15.7 weeks | median PFS ([5]; MIV‐mono 1.5 mg): 7.2 weeks | median OS ([5]; MIV‐mono 2.0 mg): 22.0 weeks | median PFS ([5]; MIV‐mono 2.0 mg): 13.9 weeks | median OS ([5]; MIV‐mono 2.5 mg): 12.6 weeks | median PFS ([5]; MIV‐mono 2.5 mg): 10.6 weeks | patients with FLT3 and NPM1 co‐occurrence who responded / had a reduction in BM blasts ([5]; MIV‐mono 3 patients, MIV‐Ven 4 patients): None | response: CRi ([5]; MIV‐mono group): 1 patient | patients with measurable reduction in BM blasts ([5]; assessable patients: 16 MIV‐mono, 15 only MIV‐Ven): 44% | Best IWG response: Aplasia [5, 8]: 0 (0) No. of Patients (%) | Best IWG response: CR [5, 8]: 0 (0) No. of Patients (%) | Best IWG response: CRi [5, 8]: 1 (5) No. of Patients (%) | Best IWG response: MLFS [5, 8]: 0 (0) No. of Patients (%) | Best IWG response: PR [5, 8]: 0 (0) No. of Patients (%) | Best IWG response: Resistant disease [5, 8]: 15 (79) No. of Patients (%) | Best IWG response: Unknown: Not assessable or insufficient data [5, 8]: 3 (16) No. of Patients (%)
